For assay [1], the target named is T1, Caspase-3 (Homo sapiens) (UniProt P42574).
T1 sequence (whole entry): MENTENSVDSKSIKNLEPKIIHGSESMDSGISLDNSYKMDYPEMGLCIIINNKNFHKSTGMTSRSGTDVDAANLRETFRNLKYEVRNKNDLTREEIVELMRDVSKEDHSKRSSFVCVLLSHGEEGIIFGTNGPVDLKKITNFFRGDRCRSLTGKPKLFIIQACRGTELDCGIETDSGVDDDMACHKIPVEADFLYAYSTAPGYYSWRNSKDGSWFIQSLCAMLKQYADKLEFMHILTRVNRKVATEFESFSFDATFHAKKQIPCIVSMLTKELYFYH
The assay can be described thus: Second-order inhibition rate of caspase-3 was determined by progress curve method; No inhibition. A digest of the protocol: (§1)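 Caspases-3, -6 and -8 were assayed in 50 mM HEPES, 100 mM NaCl, 0.1% (w/v) CHAPS, 10% (w/v) sucrose and 10 mM DTT, pH 7.4. Substrate: Cbz-DEVD-AFC or Cbz-DEVD-AMC.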

Assay [2] addresses T2, Caspase-6 (Homo sapiens) (UniProt P55212).
T2 sequence (whole entry): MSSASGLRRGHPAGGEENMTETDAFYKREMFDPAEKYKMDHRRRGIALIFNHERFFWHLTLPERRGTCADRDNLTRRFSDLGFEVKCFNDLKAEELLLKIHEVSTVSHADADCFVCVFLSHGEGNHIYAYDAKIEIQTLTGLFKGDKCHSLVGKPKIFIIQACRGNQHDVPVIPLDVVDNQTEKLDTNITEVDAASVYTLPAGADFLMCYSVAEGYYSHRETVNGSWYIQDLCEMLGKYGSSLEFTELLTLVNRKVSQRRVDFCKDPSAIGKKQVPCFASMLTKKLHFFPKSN
Nature of the assay: Second-order inhibition rate of caspase-6 was determined by progress curve method; No inhibition. The procedure, abridged: as §1

Assay [3] deals with Caspase-8 (Homo sapiens) (UniProt Q14790). Nature of the assay: Second-order inhibition rate of caspase-8 was determined by progress curve method; No inhibition. A digest of the protocol:
as §1

In assay [4] the target is T3, Caspase-1 (Homo sapiens) (UniProt P29466).
T3 sequence (whole entry): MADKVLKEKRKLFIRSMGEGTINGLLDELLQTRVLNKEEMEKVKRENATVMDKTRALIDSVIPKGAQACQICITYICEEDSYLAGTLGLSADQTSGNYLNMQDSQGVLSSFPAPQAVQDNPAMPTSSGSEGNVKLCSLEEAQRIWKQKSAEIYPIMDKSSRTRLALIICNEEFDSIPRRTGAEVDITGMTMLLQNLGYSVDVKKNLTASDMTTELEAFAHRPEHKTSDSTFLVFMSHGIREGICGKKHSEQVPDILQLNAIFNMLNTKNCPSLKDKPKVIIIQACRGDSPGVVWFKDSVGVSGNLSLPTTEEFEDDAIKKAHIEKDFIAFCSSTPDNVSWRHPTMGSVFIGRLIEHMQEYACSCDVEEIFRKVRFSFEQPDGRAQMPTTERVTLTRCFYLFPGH
The assay can be described thus: Second-order inhibition rate of caspase-1 was determined by progress curve method. A digest of the protocol:
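Caspase-1 assay buffer: 100 mM HEPES, 0.5 mM EDTA, 20% (v/v) glycerol, 5 mM DTT, pH 7.5. Substrate: Ac-YVAD-AMC.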

The target in assay [5] is T1, Caspase-3 (Homo sapiens). The assay can be described thus: Second-order inhibition rate of caspase-3 was determined by progress curve method. The procedure, abridged:
as §1

Assay [6] deals with T2, Caspase-6 (Homo sapiens). Nature of the assay: Second-order inhibition rate of caspase-6 was determined by progress curve method. A digest of the protocol: as §1
For assay [7], the target named is Caspase-8 (Homo sapiens) (UniProt Q14790). Nature of the assay: Second-order inhibition rate of caspase-8 was determined by progress curve method. The procedure, abridged:
as §1

Assay [8] addresses Cathepsin B (Homo sapiens) (UniProt P07858). Nature of the assay: Tested for inhibition of cathepsin B by the compound; NI = No Inhibition.
Assay [9] deals with Granzyme B (Homo sapiens) (UniProt P10144). The assay can be described thus: Tested for inhibition of granzyme B by the compound.
Granzyme B (Homo sapiens), sequence (P10144 whole entry): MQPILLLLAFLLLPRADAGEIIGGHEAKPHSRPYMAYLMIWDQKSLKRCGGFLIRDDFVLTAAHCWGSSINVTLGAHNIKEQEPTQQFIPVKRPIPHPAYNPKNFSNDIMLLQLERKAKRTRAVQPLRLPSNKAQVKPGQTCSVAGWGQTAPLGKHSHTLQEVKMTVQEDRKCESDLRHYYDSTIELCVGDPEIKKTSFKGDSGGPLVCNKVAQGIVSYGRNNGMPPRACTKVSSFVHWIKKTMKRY
Assay [10] deals with T4, Papain (Carica papaya) (UniProt P00784).
T4 sequence (whole entry): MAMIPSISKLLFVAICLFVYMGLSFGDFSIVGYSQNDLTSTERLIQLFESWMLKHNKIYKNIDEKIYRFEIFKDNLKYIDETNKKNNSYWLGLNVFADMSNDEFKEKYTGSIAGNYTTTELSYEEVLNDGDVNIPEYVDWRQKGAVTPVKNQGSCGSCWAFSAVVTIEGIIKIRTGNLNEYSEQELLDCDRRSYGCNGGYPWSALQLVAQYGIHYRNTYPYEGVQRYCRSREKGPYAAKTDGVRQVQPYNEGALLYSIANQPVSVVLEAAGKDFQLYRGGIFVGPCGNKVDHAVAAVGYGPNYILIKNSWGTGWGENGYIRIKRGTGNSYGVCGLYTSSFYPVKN
The assay can be described thus: Tested for inhibition of papain by the compound; NI = No Inhibition.

Assay [11] has as its system Cathepsin B. The assay can be described thus: Tested for inhibition of cathepsin B by the compound; NI = No Inhibition.
The nature of assay [12]: Tested for inhibition of chymotrypsinogen by the compound; NI = No Inhibition.

The source of these data is ChEMBL document CHEMBL1149106, “Design, synthesis, and evaluation of aza-peptide epoxides as selective and potent inhibitors of caspases-1, -3, -6, and -8” (J Med Chem, 2004).

The structures appear in SMILES notation. Active and inactive are the calls of the source. The rule behind the calls is not given here.

Caspase-8 (Homo sapiens), sequence (Q14790 217-374 limits assumed): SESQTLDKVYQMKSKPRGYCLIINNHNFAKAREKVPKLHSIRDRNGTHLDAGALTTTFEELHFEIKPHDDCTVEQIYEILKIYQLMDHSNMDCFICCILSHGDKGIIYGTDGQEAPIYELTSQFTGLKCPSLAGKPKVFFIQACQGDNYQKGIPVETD
Caspase-8 (Homo sapiens), sequence (Q14790 385-479 limits assumed): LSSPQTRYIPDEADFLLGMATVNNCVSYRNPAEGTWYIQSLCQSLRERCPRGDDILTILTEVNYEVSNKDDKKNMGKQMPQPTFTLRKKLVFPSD

In the case of `CC(C)[C@H](NC(=O)CCc1ccccc1)C(=O)N[C@@H](C)C(=O)NN(CC(=O)O)C(=O)[C@@H]1O[C@H]1C(=O)N[C@@H](Cc1ccccc1)C(N)=O`, the k2 result in assay [1], in assay [2] and in assay [3] was “inactive” throughout. Moreover, the k2 in assay [4] turned out to be 330 M⁻¹ s⁻¹.

`CC(C)[C@H](NC(=O)CCc1ccccc1)C(=O)N[C@@H](C)C(=O)NN(CC(=O)O)C(=O)[C@@H]1O[C@H]1C(=O)N[C@@H](C)C(=O)NCc1ccccc1`: the k2 result in [1], in assay [2] and in [3] was “inactive” in each case. In assay [4], this molecule showed a k2 of 270 M⁻¹ s⁻¹.

With `CC(C)[C@H](NC(=O)CCc1ccccc1)C(=O)N[C@@H](C)C(=O)NN(CC(=O)O)C(=O)[C@@H]1O[C@H]1C(=O)NCC(O)c1ccccc1` (stereo partly specified), the k2 result in assay [1], in assay [2] and in [3] was “inactive” throughout. Moreover, the k2 in assay [4] was 400 M⁻¹ s⁻¹.

In the case of `CCOC(=O)[C@H]1O[C@@H]1C(=O)N(CC(=O)O)NC(=O)[C@@H](NC(=O)[C@H](CCC(=O)O)NC(=O)[C@H](CC(=O)O)NC(=O)OCc1ccccc1)C(C)C`, the k2 in assay [5] turned out to be 1.07e+06 M⁻¹ s⁻¹; in assay [6], 5440 M⁻¹ s⁻¹; in [7] it was 95500 M⁻¹ s⁻¹; in assay [4], 11800 M⁻¹ s⁻¹. Besides, the “k obs / 1” value in assay [8], in assay [10] and in assay [11] was “inactive” throughout. Moreover, the k obs / 1 in assay [9] was less than 0.1 M⁻¹ s⁻¹; in [12], 46 M⁻¹ s⁻¹.

With `CC(C)[C@H](NC(=O)CCc1ccccc1)C(=O)N[C@@H](C)C(=O)NN(CC(=O)O)C(=O)[C@@H]1O[C@H]1C(=O)NCCc1ccccc1`, the k2 result in [1], in [2] and in assay [3] was “inactive” throughout. This molecule also registered a k2 in assay [4] of 950 M⁻¹ s⁻¹.

Regarding `CC(C)[C@H](NC(=O)CCc1ccccc1)C(=O)N[C@@H](C)C(=O)NN(CC(=O)O)C(=O)[C@@H]1O[C@H]1C(=O)NCc1ccccc1`, the k2 result in assay [1], in [2] and in assay [3] was “inactive” each time. Further, the k2 in assay [4] was determined as 1630 M⁻¹ s⁻¹.

`CCOC(=O)[C@@H]1O[C@H]1C(=O)N(CC(=O)O)NC(=O)[C@@H](NC(=O)C(CCC(=O)O)NC(=O)[C@H](CC(C)C)NC(=O)OCc1ccccc1)[C@@H](C)O` (stereo partly specified): the k2 was 3250 M⁻¹ s⁻¹ in [5], 4390 M⁻¹ s⁻¹ in assay [6], 34700 M⁻¹ s⁻¹ in [7] and 19600 M⁻¹ s⁻¹ in assay [4]. Besides, the “k obs / 1” value in [8], in assay [10] and in assay [11] was “inactive” each time. Moreover, the k obs / 1 in assay [12] was 15 M⁻¹ s⁻¹.

Take `CC(C)[C@H](NC(=O)CCc1ccccc1)C(=O)N[C@@H](C)C(=O)NN(CC(=O)O)C(=O)[C@H]1O[C@@H]1CCc1ccccc1`: the k2 in [4] is 300 M⁻¹ s⁻¹. Besides, the “k obs / 1” value in assay [8], in assay [10], in assay [11] and in [12] was “inactive” each time.

As for `CCOC(=O)[C@@H]1O[C@H]1C(=O)N(CC(=O)O)NC(=O)[C@H](C)NC(=O)[C@@H](NC(=O)CCc1ccccc1)C(C)C`, the k2 entry in assay [1], in assay [2] and in assay [3] was “inactive” throughout. This molecule gave a k2 in [4] of 6290 M⁻¹ s⁻¹.
